Source: ChEMBL document CHEMBL1148290, “Synthesis of flexible sulfur-containing heteroarotinoids that induce apoptosis and reactive oxygen species with discrimination between malignant and benign cells” (2004)

Experiments:
Format in all cases: functional
[1] = system: SK-OV-3; experiment: Potency of compound was determined from ability to inhibit the growth of ovarian carcinoma SK-OV-3 cell line
Procedure, shortened: (§1)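 Cells seeded at 1000 cells/well; next day retinoids added from DMSO stocks (DMSO ≤0.01% final; solvent-only controls) to final 1, 4, 7 and 10 μM, handled under subdued light. After 3 days, living cells quantitated by MTS/PMS reduction read at OD490 in linear range (0.1–0.6); triplicate wells averaged, percent growth inhibition calculated versus solvent controls.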

[2] = system: OVCAR-3; experiment: Potency of compound was determined from ability to inhibit the growth of ovarian carcinoma OVCAR-3 cell line; procedure, shortened: as §1
[3] = system: Caov-3 cell line; experiment: Potency of compound was determined from ability to inhibit the growth of ovarian carcinoma cell line Caov-3; procedure, shortened: as §1
[4] = system: SK-OV-3; experiment: Efficacy is growth inhibition activity at 10 uM concentration relative to the maximum activity observed for 4-HPR with SK-OV-3 cell line; procedure, shortened: as §1
[5] = system: Caov-3 cell line; experiment: Efficacy is growth inhibition activity at 10 uM concentration relative to the maximum activity observed for 4-HPR with Caov-3 cell line; procedure, shortened: as §1
[6] = system: OVCAR-3; experiment: Efficacy is growth inhibition activity at 10 uM concentration relative to the maximum activity observed for 4-HPR with OVCAR-3 cell line; procedure, shortened: as §1

SMILES | Potency [1] [µM] | Potency [2] [µM] | Potency [3] [µM] | Efficacy [4] [%] | Efficacy [5] [%] | Efficacy [6] [%]
CCOC(=O)c1ccc(NC(=O)Nc2cc3c(cc2C)SC(C)(C)CC3(C)C)cc1 | 7.2 | 4.7 | 10.2 | 75.7 | 54.9 | 107
Cc1cc([N+](=O)[O-])ccc1/N=C(\S)Nc1ccc2c(c1)C(C)(C)CC(C)(C)S2 | 3.9 | 3.7 | 7.4 | 78.4 | 52.1 | 149.5
CCOC(=O)c1ccc(N/C(S)=N/c2ccc3c(c2)C(C)(C)CC(C)(C)S3)cc1 | 3.9 | 3.9 | 4.6 | 64.9 | 38.1 | 133.8
CC1(C)CC(C)(C)c2cc(NC(=S)Nc3ccc([N+](=O)[O-])cc3)ccc2S1 [SHETA-2] | 0.2 | 1 | 3.7 | 69.1 | 89.2 | 155.2
CCOC(=O)c1ccc(NC(=O)Nc2ccc3c(c2)C(C)(C)CC(C)(C)S3)cc1 | 4.1 | 3.9 | 7 | 71.8 | 63.7 | 160.4
CC1(C)CC(C)(C)c2cc(N/C(S)=N/c3ccc(S(N)(=O)=O)cc3)ccc2S1 | 7.8 | 4.4 | 7 | 50.5 | 16.7 | 74.1
Cc1cc2c(cc1/N=C(\S)Nc1ccc(S(N)(=O)=O)cc1)C(C)(C)CC(C)(C)S2 | 6.9 | 4.4 | 0.9 | 67.7 | 30.3 | 90
CC1=C(/C=C/C(C)=C/C=C/C(C)=C/C(=O)Nc2ccc(O)cc2)C(C)(C)CCC1 [FENRETINIDE] | 8.2 | 6.9 | 3.7 | 100 | 100 | 100
CCOC(=O)c1ccc(N/C(S)=N/c2cc3c(cc2C)SC(C)(C)CC3(C)C)cc1 | 4.4 | 4.4 | 4 | 85.4 | 37.4 | 114.4
